In test [1] the test system is MCF7. Put plainly: Increase in endogenous sphingosine level in human MCF7 cells at 10 uM after 1 to 2.5 hrs. The test is classed as functional, cell-based. The gist of the method: (§1)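 MCF7 cells grown in RPMI 1640 with 10% FCS at 37 °C in 5% CO2. Seeded near 50% density and treated 24 h later with compound in ethanol (0.1% final); controls got ethanol alone. Cells washed in cold PBS and extracted. Cer species, Sph and S1P measured by HPLC-MS/MS (C8 column, positive-ion MRM) against internal standards and calibration curves. Results given as pmol/nmol phospholipid phosphate, relative to ethanol controls.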

Test [2] relates to MCF7. Put plainly: Increase in endogenous sphingosine level in human MCF7 cells at 10 uM after 24 hrs. It counts as functional. A digest of the protocol:
as §1

Test [3] concerns MCF7. Put plainly: Increase in endogenous ceramide level in human MCF7 cells at 50 uM after 24 hrs. The test is classed as functional. A digest of the protocol: as §1
Test [4] relates to MCF7. In words: Growth inhibition of human MCF7 cells after 48 hrs. The test is classed as functional, cell-based.
The subject of test [5] is MCF7. In words: Increase in endogenous C24:1-ceramide level in human MCF7 cells at 10 uM after 1 to 2.5 hrs. It counts as functional, cell-based. The gist of the method: as §1
The subject of test [6] is MCF7. In words: Increase in endogenous sphingosine level in human MCF7 cells upto 10 uM after 24 hrs. It counts as functional, cell-based. The gist of the method: as §1
Test [7] concerns MCF7. In words: Decrease in endogenous sphingosine level in human MCF7 cells at 50 uM after 24 hrs. Details: scale not given: the % may be the effect or the level left.
Test [8] relates to MCF7. In words: Increase in endogenous C24-ceramide level in human MCF7 cells at 10 uM after 1 to 2.5 hrs. It counts as functional, cell-based. A digest of the protocol: (§2)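 MCF7 cells grown in RPMI 1640 with 10% FCS at 37 °C, 5% CO2. Seeded at ~50% density (1×10^6 cells), treated 24 h later with compounds in ethanol (0.1% final); controls got ethanol only. Cells washed in cold PBS and lipids extracted. Cer species and Sph quantified by HPLC-MS/MS (MRM, positive ion) against internal standards and calibration curves. Values given as pmol/nmol phospholipid and compared with ethanol controls.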

Test [9] has as its system MCF7. In words: Decrease in endogenous sphingosine level in human MCF7 cells upto 10 uM after 48 hrs. It counts as functional. Details: scale not given: the % may be the effect or the level left. A digest of the protocol:
as §2

For test [10], the system named is MCF7. Put plainly: Increase in endogenous C16-ceramide level in human MCF7 cells at 50 uM after 24 hrs. It counts as functional. The gist of the method:
as §2

The test system of test [11] is MCF7. Put plainly: Increase in endogenous ceramide level in human MCF7 cells at 10 to 50 uM after 24 hrs. The test is classed as functional, cell-based. A digest of the protocol: as §1
Test [12] relates to MCF7. In words: Decrease in endogenous sphingosine level in human MCF7 cells at 10-50 uM after 24 hrs. It counts as functional, cell-based. A digest of the protocol:
as §2

In test [13] the test system is MCF7. Put plainly: Increase in endogenous ceramide level in human MCF7 cells at 1 uM after 24 hrs. The test is classed as functional. A digest of the protocol:
as §1

Test [14] relates to MCF7. Put plainly: Increase in endogenous C16-ceramide level in human MCF7 cells at 10 uM after 5 mins. The test is classed as functional, cell-based. A digest of the protocol: as §2
For test [15], the system named is MCF7. In words: Increase in endogenous C16-ceramide level in human MCF7 cells at 10 uM after 2.5 hrs. The test is classed as functional. A digest of the protocol: as §2
Test [16] relates to MCF7. Put plainly: Increase in endogenous C18-ceramide level in human MCF7 cells at 10 uM after 5 mins. It counts as functional, cell-based. The gist of the method: as §2
For test [17], the system named is MCF7. Put plainly: Increase in endogenous C18-ceramide level in human MCF7 cells at 1 uM after 24 hrs. It counts as functional, cell-based. A digest of the protocol: as §2
In test [18] the test system is MCF7. In words: Inhibition of endogenous sphingosine level in human MCF7 cells at 10 uM after 2.5 hrs. It counts as functional, cell-based. A digest of the protocol:
as §1

In test [19] the test system is MCF7. In words: Increase in endogenous C24:1-ceramide level in human MCF7 cells at 10 uM after 5 mins. It counts as functional, cell-based. A digest of the protocol: as §1
Test [20] deals with MCF7. Put plainly: Increase in endogenous C14-ceramide level in human MCF7 cells at 1 uM after 24 hrs. The test is classed as functional, cell-based. A digest of the protocol:
as §2

Test [21] has as its system MCF7. In words: Increase in endogenous C16-ceramide level in human MCF7 cells at 1 uM after 24 hrs. It counts as functional, cell-based. A digest of the protocol:
as §2

Test [22] relates to MCF7. In words: Decrease in endogenous sphingosine level in human MCF7 cells at 1 uM after 24 hrs. It counts as functional. Details: scale not given: the % may be the effect or the level left. A digest of the protocol:
as §2

In test [23] the test system is MCF7. In words: Increase in endogenous C24-ceramide level in human MCF7 cells at 10 uM after 5 mins. The test is classed as functional, cell-based. A digest of the protocol: as §2
In test [24] the test system is MCF7. In words: Increase in endogenous C18-ceramide level in human MCF7 cells at 10 uM after 2.5 hrs. The test is classed as functional. The gist of the method:
as §2

Test [25] has as its system MCF7. In words: Inhibition of acid ceramidase in human MCF7 cells assessed as enzyme degradation at 10 uM after 5 hrs. The test is classed as cell-based.
Test [26] deals with MCF7. In words: Increase in endogenous C14-ceramide level in human MCF7 cells at 10 uM after 2.5 hrs. The test is classed as functional. A digest of the protocol: as §2
Test [27] concerns MCF7. In words: Decrease in endogenous sphingosine level in human MCF7 cells at 10 uM within 5 mins. The test is classed as functional. Details: scale not given: the % may be the effect or the level left. The gist of the method: as §2
The subject of test [28] is MCF7. Put plainly: Increase in endogenous C14-ceramide level in human MCF7 cells at 10 uM after 5 mins. The test is classed as functional, cell-based. The gist of the method:
as §2

Calls of active or inactive are those of the source. No cut-off for these calls is given here.

With `CCCCCCCCCCCCNC(=O)N[C@H](C)[C@@H](O)c1ccccc1`, the outcome with MCF7 [1], with MCF7 [4], in the test on MCF7 [5], with MCF7 [6], with MCF7 [8] and in the test on MCF7 [10] was Active. For the same compound, the Activity is given as 140% in the test on MCF7 [2], 180% with MCF7 [3], 25% in the test on MCF7 [7] and 25% with MCF7 [9].
With `CCCCCCCCCCCCCC(=O)N[C@@H](C)[C@@H](O)c1ccccc1`, the result in the test with MCF7 [11] and with MCF7 [12] was inactive.
As to `CCCCCCCCCCCCCCN[C@H](C)[C@@H](O)c1ccccc1.Cl`, the Activity in the test on MCF7 [13] is listed as 180%; in the test on MCF7 [15], 330%; with MCF7 [22], 80%; with MCF7 [24], 260%; in the test on MCF7 [26] it was 430%; in the test on MCF7 [27] it was 25%. Also, the result with MCF7 [14], with MCF7 [16], in the test with MCF7 [17], in the test with MCF7 [18], in the test with MCF7 [20] and in the test with MCF7 [21] was Active. For the same compound, the outcome in the test on MCF7 [25] and in the test with MCF7 [28] was Active. The result with MCF7 [19] and with MCF7 [23] was inactive.
Take `CCCCCCCCCCCCCCN[C@H](C)[C@H](O)c1ccccc1`: the result in the test on MCF7 [18] was Active.

The record behind these values is ChEMBL document CHEMBL1143123, “Novel analogs of D-e-MAPP and B13. Part 2: signature effects on bioactive sphingolipids” (2008).
